Measurements published in ChEMBL document CHEMBL5150043, “Discovery of Anthranilic Acid Derivatives as Difluoromethylornithine Adjunct Agents That Inhibit Far Upstream Element Binding Protein 1 (FUBP1) Function” (J Med Chem, 2022).

Columns and labels:
CHO-K1 [1] = assay: Cytotoxicity against chinese hamster CHO-K1 cells assessed as decrease in cell viability measured after 48 hrs by ATPlite assay; type: toxicity, cell-based, Cricetulus griseus; settings: cho-k1, 48 h
Outline: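 CHO-K1 cells dosed alone in 384-well format in parallel with Assays 1 and 2; MTC taken as highest concentration giving ≥90% relative growth versus untreated control; typical error ±10% (n = 3).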

CHO-K1 [2] = assay: Inhibition of spermidine uptake in chinese hamster CHO-K1 cells assessed as decrease in cell growth by measuring cellular ATP content measured after 48 hrs in presence of DFMO and spermidine by ATPlite assay; settings: Cricetulus griseus, CHO-K1, 48 h
[3] = Inhibition of spermidine uptake chinese hamster CHO-K1 cells assessed as decrease in cell growth by measuring cellular ATP content measured after 48 hrs in presence of DFMO and spermidine by ATPlite assay; type: functional, cell-based; settings: Cricetulus griseus, CHO-K1, 48 h
L3.6pl [4] = assay: Cytotoxicity against human L3.6pl cells assessed as cell viability measured after 72 hrs by ATPlite assay; type: toxicity, cell-based
Outline: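 L3.6pl human pancreatic cancer cells in 96-well format were exposed to compound alone for 72 h. Growth was expressed relative to an untreated control. MTC is the highest concentration with relative growth still >90%. […] Data come from two or more experiments, each run in triplicate (n ≥ 6).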

[5] = Cytotoxicity against human L3.6pl cells assessed as inhibition of cell growth measured after 72 hrs by ATPlite assay; type: toxicity, cell-based
L3.6pl [6] = assay: Inhibition of polyamine uptake in human L3.6pl cells assessed as inhibition of Ant44-induced toxicity by measuring cellular ATP content at MTC measured after 72 hrs in presence of Ant44 by ATPlite assay; type: functional
Outline: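 L3.6pl cells, Ant44 challenge over 72 h, compound dosed up to its MTC; ECx = percentage effect at the MTC on scale from Ant44-only (50% growth) to untreated (100%); average of ≥2 experiments in triplicate (n ≥ 6).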

[7] = Inhibition of spermidine uptake in human L3.6pl cells assessed as inhibition of cell growth by measuring cellular ATP content at MTC measured after 72 hrs in presence of DFMO and spermidine by ATPlite assay; type: functional
Outline: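 L3.6pl cells with DFMO and spermidine over 72 h, compound dosed up to its MTC; ECx = percentage effect at the MTC on scale between DFMO-only (50%) and DFMO + Spd (100%) controls; average of ≥2 experiments in triplicate (n ≥ 6).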

Row | SMILES | MTC (CHO-K1 [1]) [µM] | EC50 (CHO-K1 [2]) [µM] | EC50 [3] [µM] | MTC (L3.6pl [4]) [µM] | IC50 at 72 h [5] [µM] | inhibition (INH) (L3.6pl [6]) [%] | inhibition (INH) [7] [%]
1 | COc1ccccc1N1CCN(c2ccc(NC(=O)c3ccccc3Cl)c(C(=O)O)c2)CC1 | 36 | 26 | 16 | – | – | – | –
2 | COc1ccccc1C(=O)Nc1ccc(N2CCN(C(=O)c3ccccn3)CC2)cc1C(=O)O | > 40 | > 40 | > 40 | 10 | > 10 | – | –
3 | CCOc1ccccc1N1CCN(c2ccc(NC(=O)c3ccc(OC)cc3)c(C(=O)O)c2)CC1 | 37 | 20 | – | 10 | > 20 | – | –
4 | COc1ccccc1C(=O)Nc1ccc(N2CCN(c3cc(Cl)ccc3C)CC2)cc1C(=O)O | 19 | 21 | 2 | 7 | 29.1 | – | –
5 | COc1ccc(CC(=O)Nc2ccc(N3CCN(c4cc(Cl)ccc4C)CC3)cc2C(=O)O)cc1 | 24 | 25 | 32 | – | – | – | –
6 | Cc1ccc(C)c(N2CCN(c3ccc(N4C(=O)CC(c5ccccc5)C4=O)cc3[N+](=O)[O-])CC2)c1 (stereo not given) | 32 | 27 | – | – | – | – | –
7 | COc1ccccc1C(=O)Nc1ccc(N2CCN(Cc3ccccc3)CC2)cc1C(=O)O | > 40 | > 40 | > 40 | 10 | > 10 | – | –
8 | COCCNC(=O)CN1CCN(c2ccc(NC(=O)c3ccc(OC)cc3)c(C(=O)O)c2)CC1 | > 40 | > 40 | – | – | – | – | –
9 | COC(=O)c1cc(N2CCN(c3cc(Cl)ccc3C)CC2)ccc1NC(=O)c1ccc(OC)cc1 | > 40 | > 40 | > 40 | – | – | – | –
10 | COc1ccc(C(=O)Nc2ccc(N3CCN(c4ccccc4F)CC3)cc2C(=O)O)cc1 | 25 | 33 | – | – | – | – | –
11 | COc1ccccc1C(=O)Nc1ccc(N2CCN(Cc3ccccn3)CC2)cc1C(=O)O | > 40 | 10 | – | 10 | > 100 | – | –
12 | Cc1ccc(C(=O)Nc2ccc(N3CCN(c4cc(Cl)ccc4C)CC3)c(C(=O)O)c2)cc1 | 12 | 5 | – | – | – | – | –
13 | COc1ccccc1C(=O)Nc1ccc(N2CCN(CCCc3ccccc3)CC2)cc1C(=O)O | > 40 | > 40 | > 40 | 10 | > 10 | – | –
14 | Cc1ccc(C)c(N2CCN(c3ccc(NC(=O)c4ccc(Cl)cc4)cc3C(=O)O)CC2)c1 | > 40 | > 40 | – | – | – | – | –
15 | Cc1cccc(N2CCN(c3ccc(NC(=O)c4ccccc4Cl)c(C(=O)O)c3)CC2)c1C | 26 | 22 | – | – | – | – | –
16 | COC(=O)c1cc(N2CCN(c3cc(Cl)ccc3C)CC2)ccc1NC(=O)c1ccc(OC)cc1OC | > 40 | > 40 | > 40 | – | – | – | –
17 | COc1ccc(C(=O)Nc2ccc(N3CCC(c4cccc(C)c4)C3)cc2C(=O)O)cc1 (stereo not given) | > 40 | > 40 | > 40 | 25 | 39.9 | – | –
18 | COc1ccc(C(=O)Nc2ccc(N3CCN(C4CCCCC4)CC3)cc2C(=O)O)cc1 | > 40 | > 40 | – | – | – | – | –
19 | O=C(Nc1ccc(N2CCN(c3ccccn3)CC2)cc1C(=O)O)c1ccco1 | > 40 | > 40 | > 40 | 12 | > 50 | 41 | 31
20 | COc1ccccc1C(=O)Nc1ccc(N2CCC(Oc3ccccc3)CC2)cc1C(=O)O | > 40 | 19 | 32 | 10 | 38.6 | 35 | 45
21 | COc1ccc(C(=O)Nc2ccc(N3CCC(N4CCCCC4)CC3)cc2C(=O)O)cc1 | > 40 | > 40 | – | – | – | – | –
22 | COc1ccccc1N1CCN(c2ccc(NC(=O)c3ccccc3-c3cccs3)cc2C(=O)O)CC1 | > 40 | 27 | > 40 | – | – | – | –
23 | COc1ccccc1N1CCN(c2ccc(N3C(=O)CCC3=O)cc2[N+](=O)[O-])CC1 | 27 | 30 | – | – | – | – | –
24 | COc1ccccc1C(=O)Nc1ccc(N2CCN(c3ccccn3)CC2)cc1C(=O)O | 21 | – | 4 | 2 | > 100 | – | –
25 | COc1ccc(N2CCN(c3ccc(NC(=O)C4CCCCC4)cc3C#N)CC2)cc1 | 17 | 23 | > 40 | – | – | – | –
26 | COc1ccccc1C(=O)Nc1ccc(CN2CCN(c3ccccn3)CC2)cc1C(=O)O | > 40 | > 40 | > 40 | 10 | > 10 | – | –

Row | SMILES | MTC (CHO-K1 [1]) [µM] | EC50 (CHO-K1 [2]) [µM] | EC50 [3] [µM] | MTC (L3.6pl [4]) [µM] | IC50 at 72 h [5] [µM] | inhibition (INH) (L3.6pl [6]) [%] | inhibition (INH) [7] [%]
27 | COc1ccc(C(=O)Nc2ccc(N3CCN(c4ccccc4)CC3)cc2C(=O)O)cc1 | 17 | 15 | > 40 | – | – | – | –
28 | Cc1ccccc1C(=O)Nc1ccc(N2CCN(c3cc(Cl)ccc3C)CC2)c(C(=O)O)c1 | > 40 | > 40 | > 40 | – | – | – | –
29 | COc1ccc(C(=O)Nc2ccc(N3CCN(c4cccc(C)c4)CC3)cc2C(=O)O)cc1 | 22 | 16 | > 40 | – | – | – | –
30 | COc1ccc(C(=O)Nc2ccc(N3CCC(C(N)=O)CC3)cc2C(=O)O)cc1 | 22 | > 40 | > 40 | – | – | – | –
31 | COc1ccc(C(=O)Nc2ccc(N3CCN(c4cccc(Cl)c4)CC3)cc2C(=O)O)cc1 | 20 | 17 | – | – | – | – | –
32 | COc1ccc(C(=O)Nc2ccc(N3CCCN(c4ncccn4)CC3)cc2C(=O)O)cc1 | > 40 | – | 12 | 25 | > 30 | – | –
33 | Cc1ccccc1CN1CCN(c2ccc(NC(=O)C(C)(C)C)cc2)CC1 | 2 | 2 | – | 10 | > 10 | 15 | 15
34 | COc1ccc(C(=O)Nc2ccc(N3CCN(c4cc(Cl)ccc4C)CC3)cc2C(=O)O)c(OC)c1 | > 40 | > 40 | > 40 | 40 | 61.6 | – | –
35 | COc1ccccc1C(=O)Nc1ccc(N2CCN(c3ccccn3)CC2)cc1 | 14 | > 40 | > 40 | 10 | > 10 | – | –
36 | Cc1cccc(N2CCN(c3ccc(NC(=O)c4cccc(Cl)c4)c(C(=O)O)c3)CC2)c1C | 10 | 8 | – | – | – | – | –
37 | Cc1ccc(CC(=O)Nc2ccc(N3CCN(c4ccccc4Cl)CC3)cc2C(=O)O)cc1 | > 40 | 32 | 16 | – | – | – | –
38 | COc1ccc(C(=O)Nc2ccc(N3CCN(c4ccc(OC)cc4)CC3)cc2C(=O)O)cc1 | > 40 | > 40 | > 40 | – | – | – | –
39 | COC(=O)c1cc(CN2CCN(c3ccccn3)CC2)ccc1NC(=O)c1ccccc1OC | > 20 | > 20 | > 20 | – | – | – | –
40 | COc1ccccc1C(=O)Nc1ccc(N2CCN(c3cccc(C)c3C)CC2)cc1C(=O)O | 28 | 23 | 2 | 8 | 22.9 | – | –
41 | COc1ccccc1C(=O)Nc1ccc(N2CCC(c3ccccc3)CC2)cc1C(=O)O | > 40 | 21 | 18 | 9 | 46.3 | – | –
42 | COC(=O)c1cc(N2CCN(c3cc(Cl)ccc3C)CC2)ccc1NC(=O)c1ccccc1OC | > 40 | > 40 | > 40 | – | – | – | –
43 | CCN(CC)C(=O)CN1CCN(c2ccc(NC(=O)c3ccc(OC)cc3)c(C(=O)O)c2)CC1 | 28 | > 40 | > 40 | – | – | – | –
44 | COc1ccc(C(=O)Nc2ccc(N3CCN(c4ccc(C(C)=O)cc4)CC3)cc2C(=O)O)cc1 | 20 | 21 | > 40 | – | – | – | –
45 | COc1ccc(C(=O)Nc2ccc(N3CCN(c4cc(Cl)ccc4C)CC3)c(C(=O)O)c2)cc1 | 14 | 5 | – | – | – | – | –
46 | O=C(Nc1ccc(N2CCN(C3CCCCC3)CC2)cc1C(=O)O)c1ccc(F)cc1 | > 40 | > 40 | – | – | – | – | –
47 | COc1ccc(C(=O)Nc2ccc(N3CCN(c4ccccc4Cl)CC3)cc2C(=O)O)cc1 | 28 | 27 | – | 90 | 125 | 27 | 2
48 | O=C(Nc1ccc(N2CCN(c3ccccc3F)CC2)c(C(=O)O)c1)c1ccc(Cl)cc1 | > 40 | > 40 | – | – | – | – | –
49 | COc1ccccc1N1CCN(c2ccc(NC(=O)c3ccccc3)cc2C(=O)O)CC1 | > 40 | > 40 | – | – | – | – | –
50 | CCOC(=O)N1CCN(c2ccc(NC(=O)c3ccc(OC)cc3)c(C(=O)O)c2)CC1 | 34 | > 40 | > 40 | – | – | – | –
51 | Cc1cccc(N2CCN(c3ccc(NC(=O)c4ccccc4F)cc3C(=O)O)CC2C)c1 (stereo not given) | > 40 | > 40 | – | – | – | – | –
